ChEMBL document CHEMBL4422695, “Antiangiogenic Activity of Compounds Isolated from Anarrhinum pedatum” (2019)
Activity calls are given as the source filed them. The rule behind the calls is not given here.

Key:
[1] = organism: Danio rerio; test: Antiangiogenic activity in wild type zebrafish 24 hrs post fertilization embryos assessed as reduction in blood vessel growth at 2 uM treated for 48 hrs by alkaline phosphatase assay relative to control; assay type: functional
In short: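 Wild-type zebrafish embryos from natural mating, raised at 28.5 °C; healthy embryos selected at 24 hpf, dechorionated, one per well in 100 μL embryo water with agent (2 μM) in DMSO 0.2% v/v, 10 per group, exposed 24–72 hpf. Ethanol-dehydrated, diethanolamine buffer (1 M, pH 9.8) washes, p-nitrophenyl phosphate 0.5 mg/mL 30 min RT, NaOH stop, OD 405 nm; percent of control, ≥3 repeats, t-test.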

[2] = tested on: Chorioallantoic membrane; test: Antiangiogenic activity in chicken fertilized egg chorioallantoic membrane assessed as appearance of less dense microvasculature at 2 uM after 48 hrs by stereomicroscopic analysis; assay type: functional, tissue-based; conditions: Gallus gallus
In short: (§1)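 Fertilized chicken eggs incubated at 37 °C, positioned horizontally and rotated; 1 cm2 window opened on day 4, malformed or dead embryos excluded. Test agents at 2 μM (100 μL/egg) or retinoic acid at 3 μM, in DMSO (0.2% v/v) in Tris buffer pH 7.4; ten eggs/group. Reincubated 2 days. CAM microvasculature imaged under stereomicroscope, standardized area quantified; percent of vehicle control, three repeats, t-test.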

[3] = tested on: Chorioallantoic membrane; test: Antiangiogenic activity in chicken fertilized egg chorioallantoic membrane at 2 uM after 48 hrs by stereomicroscopic analysis relative to control; assay type: functional, tissue-based; conditions: Gallus gallus; in short: as §1
[4] = tested on: Chorioallantoic membrane; test: Antiangiogenic activity in chicken fertilized egg chorioallantoic membrane assessed as reduction in capillary formation at 3 uM after 48 hrs by stereomicroscopic analysis; assay type: functional, tissue-based; conditions: Gallus gallus; in short: as §1
[5] = tested on: Chorioallantoic membrane; test: Antiangiogenic activity in chicken fertilized egg chorioallantoic membrane at 3 uM after 48 hrs by stereomicroscopic analysis relative to control; assay type: functional, tissue-based; conditions: Gallus gallus; in short: as §1

Row | SMILES | Activity [1] | Activity [2] | Activity [3] | other results
1 | C[C@]12O[C@H]1[C@@H](OC(=O)/C=C/c1ccccc1)[C@]1(O)C=CO[C@@H](O[C@@H]3O[C@H](CO)[C@@H](O)[C@H](O)[C@H]3O)[C@@H]12 | inactive | Active | 23.9% | 
2 | COc1cc2c(cc1O)CC[C@@H]1[C@@H]2CC[C@]2(C)[C@@H](O)CC[C@@H]12 [2-METHOXYESTRADIOL] | 52% |  |  | 
3 | C[C@]12O[C@H]1[C@@H](O)[C@]1(O)C=CO[C@@H](O[C@@H]3O[C@H](CO)[C@@H](O)[C@H](O)[C@H]3O)[C@@H]12 [ANTIRRHINOSIDE] | 81% | Active | 29.9% | 
4 | C/C(=C\CO[C@@H]1O[C@H](CO)[C@@H](O)[C@H](O)[C@H]1O)CC/C=C(\C)C(=O)O[C@@H]1O[C@H](CO)[C@@H](O)[C@H](O)[C@H]1O | inactive |  |  | 
5 | C/C(=C\CO)CC/C=C(\C)C(=O)O[C@@H]1[C@@H]2O[C@]2(CO)[C@H]2[C@H](O[C@@H]3O[C@H](CO)[C@@H](O)[C@H](O)[C@H]3O)OC=C[C@@]12O | inactive |  |  | 
6 | C=C[C@@](C)(O)CC/C=C(\C)C(=O)O[C@@]12C=CO[C@@H](O[C@@H]3O[C@H](CO)[C@@H](O)[C@H](O)[C@H]3O)[C@@H]1[C@@]1(C)O[C@H]1[C@H]2OC(=O)/C(C)=C/CC/C(C)=C/CO | inactive |  |  | 
7 | C/C(=C\CO)CC/C=C(\C)C(=O)O[C@@H]1[C@@H]2O[C@]2(C)[C@H]2[C@H](O[C@@H]3O[C@H](CO)[C@@H](O)[C@H](O)[C@H]3O)OC=C[C@@]12OC(=O)/C(C)=C/CC/C(C)=C/CO | inactive |  |  | 
8 | C=C[C@@](C)(O)CC/C=C(\C)C(=O)O[C@@H]1O[C@H](CO)[C@@H](O)[C@H](O)[C@H]1O | 56.98% | Active | 29% | 
9 | CC1=C(/C=C/C(C)=C/C=C/C(C)=C/C(=O)O)C(C)(C)CCC1 |  |  |  | Activity [4]: Active; Activity [5]: 45%
10 | C=C[C@@](C)(O)CC/C=C(\C)C(=O)O[C@@]12C=CO[C@@H](O[C@@H]3O[C@H](CO)[C@@H](O)[C@H](O)[C@H]3O)[C@@H]1[C@@]1(CO)O[C@H]1[C@H]2OC(=O)/C(C)=C/CC/C(C)=C/CO | inactive | Active | 31.4% | 
11 | C/C(=C\CO)CC/C=C(\C)C(=O)O[C@@H]1[C@@H]2O[C@]2(C)[C@H]2[C@H](O[C@@H]3O[C@H](CO)[C@@H](O)[C@H](O)[C@H]3O)OC=C[C@@]12O | 48.33% | Active | 29.6% | 
12 | C/C(=C\CO)CC/C=C(\C)C(=O)OC[C@H]1OC(O)[C@H](O)[C@@H](O)[C@@H]1O (some centres not stated) | inactive |  |  | 
13 | C/C(=C\CO)CC/C=C(\C)C(=O)O[C@@H]1O[C@H](CO)[C@@H](O)[C@H](O)[C@H]1O | 79.82% |  |  | 
14 | O=C(/C=C/c1ccccc1)OC[C@H]1O[C@@H](O[C@@H]2OC=C[C@@]3(O)[C@H](O)[C@@H]4O[C@]4(CO)[C@@H]23)[C@H](O)[C@@H](O)[C@@H]1O | inactive |  |  | 
15 | C/C(=C/CO)CC/C=C(\C)C(=O)OC[C@H]1O[C@@H](O[C@@H]2OC=C(C(=O)O[C@@H]3CO[C@](O)(CO)[C@@H](O)[C@@H]3O)[C@H]3CC[C@](C)(O)[C@@H]23)[C@H](O)[C@@H](O)[C@@H]1O | inactive |  |  | 
16 | C/C(=C\CO)CC/C=C(\C)C(=O)O[C@@H]1[C@@H]2O[C@]2(CO)[C@H]2[C@H](O[C@@H]3O[C@H](CO)[C@@H](O)[C@H](O)[C@H]3O)OC=C[C@@]12OC(=O)/C(C)=C/CC/C(C)=C/CO | inactive |  |  | 
17 | C[C@]1(O)CC[C@@H]2C(C(=O)O[C@@H]3CO[C@](O)(CO)[C@@H](O)[C@@H]3O)=CO[C@@H](O[C@@H]3O[C@H](COC(=O)C=Cc4ccc(O)cc4)[C@@H](O)[C@H](O)[C@H]3O)[C@@H]21 (mixture of isomers) | inactive |  |  | 
18 | C=C[C@@](C)(O)CC/C=C(\C)C(=O)OC[C@H]1O[C@@H](O[C@@H]2OC=C(C(=O)O[C@@H]3CO[C@](O)(CO)[C@@H](O)[C@@H]3O)[C@H]3CC[C@](C)(O)[C@@H]23)[C@H](O)[C@@H](O)[C@@H]1O | 72.72% | Active | 21.5% | 
19 | C[C@]12O[C@H]1[C@@H](OC(=O)C=Cc1ccc(O)cc1)[C@]1(O)C=CO[C@@H](O[C@@H]3O[C@H](CO)[C@@H](O)[C@H](O)[C@H]3O)[C@@H]12 (mixture of isomers) | 77.38% |  |  | 
